Test results as given in ChEMBL document CHEMBL3414521, “Discovery of the 2-phenyl-4,5,6,7-Tetrahydro-1H-indole as a novel anti-hepatitis C virus targeting scaffold” (Eur J Med Chem, 2015).
pEC50, pIC50: −log10 of the molar value. The source made the active and inactive calls. The rule behind the calls is not given here.

Tests used:
[1] = system: Hepatitis C virus (isolate Con1); experiment: Inhibition of HCV Con1 genotype 1b C-terminal His-tagged NS3 helicase lacking N-terminal protease using fluorescent DNA as substrate at 500 uM
Procedure, shortened: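 Molecular beacon unwinding assay: 12.5 nM NS3h, 5 nM fluorescent DNA substrate, 1 mM ATP, 25 mM MOPS pH 6.5, 1.25 mM MgCl2, 5% DMSO, 5 µg/ml BSA, 0.01% Tween20, 0.05 mM DTT; compounds up to 500 μM.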

Hepatitis C virus [2] = experiment: Antiviral activity against HCV genotype 2a infected in HuH7.5-FGR-JC1_Rluc2A cells by […]; type: functional, Hepacivirus hominis
Hepacivirus hominis = experiment: Inhibition of recombinant HCV hexa histidine-tagged NS5B Cdelta21 RNA dependent RNA polymerase expressed in Escherichia coli at 50 uM after 60 mins by liquid scintillation counting analysis
[3] = Cytotoxicity against human Huh7.5 cells after 48 hrs by MTS assay; type: cell-based; conditions: huh-7, 48 h
Procedure, shortened: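 Parental Huh7.5 cells grown in DMEM with 10% FCS without G418, 37 °C, 5% CO2; treated at 6–8 doses for 48 h. Viability by MTS bioreduction to formazan; CC50 as concentration halving MTS conversion relative to DMSO controls, mean ± SD of three independent experiments.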

[4] = Selectivity index, ratio of CC50 for human Huh7.5 cells to EC50 for HCV genotype 2a infected in HuH7.5-FGR-JC1_Rluc2A cells; set-up: species or system Huh-7
Hepatitis C virus [5] = experiment: Antiviral activity against HCV genotype 1b infected in HuH7/Rep-Feo1b cells at 50 uM by firefly luciferase reporter gene assay; type: functional, Hepacivirus hominis; conditions: Huh-7
Procedure, shortened: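 Replicon reporter cells (gt 1b in Huh7/Rep-Feo1b, firefly luciferase; gt 2a in Huh7.5-FGR-JC1-Rluc2A, Renilla luciferase) kept in DMEM with 10% FCS and 0.5 mg/mL G418, 37 °C, 5% CO2. About 1×10^4 cells per well were treated at 50 μM for 48 h in 1.0% DMSO. Luciferase signal was read relative to DMSO-treated cells as % inhibition.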

[6] = Inhibition of HCV Con1 genotype 1b C-terminal His-tagged NS3 helicase lacking N-terminal protease using ATP/RNA as substrate after 15 mins by malachite green-based assy; set-up: species or system Hepatitis C virus (isolate Con1)
Procedure, shortened: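 NS3h (con1 gt 1b, C-terminal His-tag, protease-deleted) at 4 nM with 1 μM polyU RNA (nucleotide), 25 mM MOPS pH 6.5, 1.25 mM MgCl2, 1 mM ATP, 33 µg/ml BSA, 0.07% Tween 20, 0.3 mM DTT, 10% DMSO; started with ATP, 15 min, 37 °C. Phosphate by malachite green, A630. Two-fold series 0.5 mM–0.78 µM, duplicate; variable-slope fit, mean ± SD.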

Hepatitis C virus [7] = experiment: Antiviral activity against HCV genotype 2a infected in HuH7.5-FGR-JC1_Rluc2A cells at 50 uM by […] luciferase reporter gene assay; type: functional, Hepacivirus hominis
Hepatitis C virus [8] = experiment: Antiviral activity against HCV genotype 1b infected in HuH7/Rep-Feo1b cells by firefly luciferase reporter gene assay; type: functional, cell-based, Hepacivirus hominis; conditions: Huh-7
Procedure, shortened: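 Huh7 cells carrying autonomously replicating gt 1b replicon with firefly luciferase reporter; ~1×10^4 cells/well treated 48 h, 1.0% DMSO final. Primary screen at 50 μM; actives titrated over 8–12 quarter-log dilutions. Luciferase signal relative to DMSO-treated controls; EC50 from dose-response curves, mean ± SD of three independent experiments.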

[9] = Selectivity index, ratio of CC50 for human Huh7.5 cells to EC50 for HCV genotype 1b infected in HuH7/Rep-Feo1b cells; set-up: species or system Huh-7
[10] = system: Internal ribosome entry site (IRES); experiment: Effect on HCV IRES-mediated translation infected in human Huh 7.5 cells by dual-glo luciferase assay; type: cell-based; conditions: Hepacivirus hominis
Heme oxygenase 1 = target: T1, Heme oxygenase 1 (Homo sapiens, UniProt P09601); experiment: Effect on heme oxygenase-1 (unknown origin)-mediated HCV replication in human MH14 cells transfected with pHO-1-Luc by luciferase reporter gene assay; type: ADME, cell-based
T1 sequence (P09601 whole entry): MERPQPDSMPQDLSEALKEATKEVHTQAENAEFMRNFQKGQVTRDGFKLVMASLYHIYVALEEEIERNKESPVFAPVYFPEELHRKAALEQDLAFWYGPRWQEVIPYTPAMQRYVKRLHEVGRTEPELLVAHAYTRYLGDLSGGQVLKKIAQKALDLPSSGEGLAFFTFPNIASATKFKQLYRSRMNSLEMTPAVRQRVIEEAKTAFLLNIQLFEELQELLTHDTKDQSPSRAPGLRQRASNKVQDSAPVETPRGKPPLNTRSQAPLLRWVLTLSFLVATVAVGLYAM
Procedure, shortened: (§1)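 MH-14 replicon cells transfected with 300 ng of the reporter plasmid (pCOX-2-FLuc, pHO-1-Luc, pISRE-Luc or p3xARE-Luc); 16 h later treated with compound at 5, 10 and 25 μM or DMSO for 48 h. Firefly luciferase read, normalized to Renilla luciferase for transfection efficiency.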

[11] = target: T2, Prostaglandin G/H synthase 2 (Homo sapiens, UniProt P35354); experiment: Effect on cyclooxygenase-2 (unknown origin)-mediated HCV replication in human MH14 cells transfected with pCOX-2-Fluc by luciferase reporter gene assay; type: ADME, cell-based; procedure, shortened: as §1
T2 sequence (P35354 whole entry): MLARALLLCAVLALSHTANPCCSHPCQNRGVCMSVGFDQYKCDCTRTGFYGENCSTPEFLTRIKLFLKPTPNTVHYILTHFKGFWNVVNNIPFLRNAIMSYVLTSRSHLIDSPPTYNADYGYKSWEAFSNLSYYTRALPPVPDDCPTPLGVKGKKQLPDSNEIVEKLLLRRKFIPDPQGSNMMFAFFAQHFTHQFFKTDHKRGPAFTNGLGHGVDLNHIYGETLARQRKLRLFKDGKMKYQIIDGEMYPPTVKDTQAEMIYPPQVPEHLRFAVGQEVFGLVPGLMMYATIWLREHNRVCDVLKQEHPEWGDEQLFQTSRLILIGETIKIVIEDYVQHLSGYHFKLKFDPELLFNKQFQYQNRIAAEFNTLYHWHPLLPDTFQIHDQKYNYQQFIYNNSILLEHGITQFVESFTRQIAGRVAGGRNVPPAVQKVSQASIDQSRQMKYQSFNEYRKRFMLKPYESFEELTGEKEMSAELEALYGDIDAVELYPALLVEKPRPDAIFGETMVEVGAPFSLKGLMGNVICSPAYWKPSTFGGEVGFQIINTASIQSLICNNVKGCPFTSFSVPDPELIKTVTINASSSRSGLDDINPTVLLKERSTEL

[12] = Effect on anti-oxidant response element (unknown origin)-mediated HCV replication in human MH14 cells transfected with p3xARE-Luc by luciferase reporter gene assay; type: ADME, cell-based; procedure, shortened: as §1
Hepatitis C virus [13] = experiment: Antiviral activity against HCV genotype 1b infected in human MH14 cells assessed as inhibition of replication after 48 hrs by RT-PCR analysis; type: functional; conditions: Hepacivirus hominis
Procedure, shortened: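 Stable gt 1b subgenomic replicon cells (MH-14), reporter-free, exposed to compound; total RNA isolated by spin-column kit, quantified spectrophotometrically, and HCV RNA measured by quantitative RT-PCR.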

[14] = Effect on interferon-stimulated response element (unknown origin)-mediated HCV replication in human MH14 cells transfected with pISRE-Luc by luciferase reporter gene assay; type: ADME, cell-based; procedure, shortened: as §1

Structure (SMILES) | inhibition [1] | pEC50 (Hepatitis C virus [2]) | inhibition (Hepacivirus hominis) | CC50 [3] [µM] | Ratio CC50/EC50 [4] | inhibition at 50 µM (Hepatitis C virus [5]) [%] | pIC50 [6] | inhibition at 50 µM (Hepatitis C virus [7]) [%] | pEC50 (Hepatitis C virus [8]) | Ratio CC50/EC50 [9] | inhibition [10] | inhibition (INH) (Heme oxygenase 1) | inhibition (INH) [11] | inhibition (INH) [12] | inhibition (Hepatitis C virus [13]) | inhibition (INH) [14]
COc1ccc(-c2cc3c(n2Cc2ccccc2)CCCC3)cc1 | inactive | 5.31 | inactive | 137 | 28 | 99 | < 3.00 | 96 | 4.93 | 12 |  |  |  |  |  | 
O=[N+]([O-])c1ccc(-c2cc3c(n2Cc2ccccc2)CCCC3)cc1 | inactive | 5.14 | inactive | > 200 | 27 | 75 | < 3.00 | 98 | 4.82 | 13 |  |  |  |  |  | 
c1ccc(Cn2c(-c3ccccc3)cc3c2CCCC3)cc1 | inactive | 5.59 | inactive | 80.8 | 32 | 95 | < 3.00 | 99 | 5.10 | 10 | inactive | Not Active | Not Active | Not Active | Dose-dependent effect | Not Active
